Results taken from ChEMBL document CHEMBL2390859, “Solid phase synthesis and biological evaluation of probestin as an angiogenesis inhibitor” (Bioorg Med Chem Lett, 2013).
Active and inactive are the calls of the source.

How the values were obtained:
MDA-MB-435 [1] = test: Antiangiogenic activity in human MDA-MB-435 cells xenografted in chicken embryo chorioallantoic membrane assessed as inhibition of blood vessel formation at 20 mg/kg measured after 2 days; assay type: functional, organism-based; design: dose 20 mg/kg
How it was run: (§1)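 Under the vascularized CAM of 10-day-old chicken embryos, 500,000 human breast carcinoma MDA-MB-435 cells were implanted. Embryos were dosed systemically with 20 mg/kg on days one and two. Tumor growth and vascularity were assessed, with 8–10 separate CAMs per group.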

MDA-MB-435 [2] = test: Antitumor activity against human MDA-MB-435 cells xenografted in chicken embryo chorioallantoic membrane assessed as inhibition of tumor volume at 20 mg/kg measured after 2 days; assay type: functional, organism-based; design: dose 20 mg/kg; how it was run: as §1
Gallus gallus [3] = test: Antiangiogenic activity in chicken embryo chorioallantoic membrane assessed as inhibition of VEGF-induced blood vessel formation at 25 uM applied topically to filter paper surface after 48 hrs by stereo microscopic analysis; assay type: functional, tissue-based
How it was run: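 CAM of 10-day-old chicken embryos; angiogenesis induced with filter discs soaked in VEGF, test agent applied alongside. 8–10 separate CAMs per group.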

[4] = Toxicity in chicken embryo chorioallantoic membrane assessed as effect on blood vessel at 10 uM applied topically to filter paper surface after 48 hrs by stereo microscopic analysis; assay type: tissue-based, Gallus gallus; conditions: in vivo
Mus musculus = test: Toxicity in BalbC mouse assessed as body weight loss at 50 to 200 mg/kg, ip administered 3 times per week measured over 6 weeks; assay type: organism-based; design: dose 50-200 mg/kg, route intraperitoneal; conditions: in vivo, 1008 h
How it was run: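 Healthy female BalbC mice, 10 weeks old, in groups of four, dosed intraperitoneally at 50, 100, 200 or 300 mg/kg three times weekly. Weights were tracked over 6 weeks and acute distress was watched for during the first 96 h. Significant weight loss over 6 weeks (P <0.05, one-way ANOVA with Neuman–Keuls post test) was the MTD criterion.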

[5] = Acute toxicity in ip dosed CDF mouse; assay type: organism-based; conditions: in vivo
[6] = Toxicity in ip dosed BalbC mouse assessed as body weight loss administered 3 times per week measured over 6 weeks; assay type: organism-based; conditions: in vivo
How it was run: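 Female BalbC mice, 10 weeks old and healthy, in groups of four, dosed ip at 50, 100, 200 and 300 mg/kg three times weekly. Body weight was tracked over 6 weeks, with observation for acute distress during the first 96 h after injection. MTD was defined as significant weight loss over 6 weeks (P <0.05, one-way ANOVA with Neuman–Keuls post test).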

Gallus gallus [7] = species on record: Gallus gallus; conditions: Chorioallantoic membrane, 10 uM

| Compound | inhibition (MDA-MB-435 [1]) | inhibition (MDA-MB-435 [2]) | inhibition (Gallus gallus [3]) | Activity [4] | Activity (Mus musculus) | LD50 [5] [mg/kg] | MTD at 1008 h [6] [mg/kg] | inhibition (Gallus gallus [7]) |
| --- | --- | --- | --- | --- | --- | --- | --- | --- |
| CC(C)C[C@H](NC(=O)[C@@H](O)[C@H](N)Cc1ccccc1)C(=O)O | Active | Active | – | – | – | – | – | – |
| CCN(CC)CCNC(=O)c1c(C)[nH]c(/C=C2\C(=O)Nc3ccc(F)cc32)c1C | Active | Active | Active | – | – | – | – | – |
| CC(C)C[C@H](NC(=O)[C@@H](O)[C@H](N)Cc1ccccc1)C(=O)N1CCC[C@H]1C(=O)N1CCC[C@H]1C(=O)O [PROBESTIN] | Active | Active | – | Non-toxic | Non-toxic | > 250 | 300 | Active |
